Experimental data: ChEMBL document CHEMBL1145542, “Discovery of a new class of potent, selective, and orally bioavailable CRTH2 (DP2) receptor antagonists for the treatment of allergic inflammatory diseases” (J Med Chem, 2008)

Tests used:
[1] = molecular target: T1, Prostaglandin D2 receptor 2 (Homo sapiens, UniProt Q9Y5Y4); test: Displacement of [3H]PGD2 from human CRTH2 receptor expressed in CHO cells; format: cell-based
T1 sequence (Q9Y5Y4 whole entry): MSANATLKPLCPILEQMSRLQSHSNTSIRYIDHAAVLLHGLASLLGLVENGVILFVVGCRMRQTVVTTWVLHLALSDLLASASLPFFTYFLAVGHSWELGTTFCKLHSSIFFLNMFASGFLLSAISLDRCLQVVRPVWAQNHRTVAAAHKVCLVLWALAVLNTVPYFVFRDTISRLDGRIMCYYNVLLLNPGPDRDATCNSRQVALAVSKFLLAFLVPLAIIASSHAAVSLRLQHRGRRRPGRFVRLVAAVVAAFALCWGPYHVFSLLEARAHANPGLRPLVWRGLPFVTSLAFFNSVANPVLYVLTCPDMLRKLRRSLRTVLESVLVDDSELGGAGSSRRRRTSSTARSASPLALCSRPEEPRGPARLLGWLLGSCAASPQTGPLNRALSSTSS
How it was run: (§1)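 Scintillation proximity competition assay: 2–5 µg human or mouse CRTH2 membranes (nitrogen-cavitation, differential centrifugation) with WGA-SPA beads and 1.5 nM [3H]PGD2 in 10 mM HEPES/KOH pH 7.4, 10 mM MnCl2, protease inhibitors, 1% Me2SO, 90 min shaking at room temperature. Nonspecific binding with 1 µM PGD2. Ki by Cheng–Prusoff, mean of ≥3 independent experiments.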

[2] = molecular target: T1, Prostaglandin D2 receptor 2; test: Antagonist activity at human CRTH2 receptor expressed in CHO cell membrane by [35S]GTP-gamma-S binding assay; format: functional, cell membranes
How it was run: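 [35S]GTPγS binding at 30 °C on 10 µg human CRTH2 membranes in 20 mM HEPES/KOH pH 7.4, 10 mM MgCl2, 10 µg/mL saponin, 3 µM GDP, 150 mM NaCl, 2% Me2SO. PGD2 preincubation 10 min (antagonist mode: 80 nM PGD2), then 0.15 nM [35S]GTPγS for 30 min. Nonspecific binding with 10 µM GTPγS; stopped by centrifugation, scintillation counting.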

[3] = Intrinsic clearance per mg of protein in human liver microsomes at 3 uM; format: ADME, Microsome
How it was run: (§2)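 Rat or human liver microsomes (0.5 mg/mL final) in 0.1 M phosphate pH 7.4 with 3 µM compound (1% DMSO), preincubated at 37 °C, started with 1 mM NADPH. Quenched with cold acetonitrile at 0, 15, 30, 45 min; LC/MS-MS of compound disappearance gives intrinsic clearance.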

[4] = Lipophilicity, log D of the compound; format: physicochemical; conditions: octanol/water
[5] = Intrinsic clearance per mg of protein in rat liver microsomes at 3 uM; format: ADME, Microsome; how it was run: as §2
[6] = molecular target: T2, Prostaglandin D2 receptor 2 (Mus musculus, UniProt Q9Z2J6); test: Displacement of [3H]PGD2 from mouse CRTH2 receptor expressed in HEK293 cells; format: cell-based; how it was run: as §1
T2 sequence (Q9Z2J6 whole entry): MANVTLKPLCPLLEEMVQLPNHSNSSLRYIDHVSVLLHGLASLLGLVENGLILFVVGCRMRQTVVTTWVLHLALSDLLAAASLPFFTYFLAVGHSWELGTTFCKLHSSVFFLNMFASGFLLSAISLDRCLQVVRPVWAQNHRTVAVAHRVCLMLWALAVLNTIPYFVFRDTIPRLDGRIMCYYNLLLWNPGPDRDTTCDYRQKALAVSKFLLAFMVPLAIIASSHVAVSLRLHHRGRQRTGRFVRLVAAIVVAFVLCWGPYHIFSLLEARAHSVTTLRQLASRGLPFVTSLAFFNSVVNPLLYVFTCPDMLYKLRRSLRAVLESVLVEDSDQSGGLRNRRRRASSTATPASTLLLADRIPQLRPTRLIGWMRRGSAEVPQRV

O=C(O)CN1C(=O)C2(CC(=O)N(Cc3ccoc3)C2=O)c2cc(Cl)ccc21 (stereo not given)
Ki [1]: 318 nM

O=C(O)CN1C(=O)C2(CC(=O)N(Cc3ccccc3)C2=O)c2cc(F)ccc21 (stereo not given)
Ki [1]: 712 nM

Cc1nc(CN2C(=O)CC3(C2=O)C(=O)N(CC(=O)O)c2ccc(Cl)cc23)cs1 (stereo not given)
IC50 [2]: 236 nM | Ki [1]: 38 nM

O=C(O)CN1C(=O)C2(CC(=O)N(Cc3cc(F)ccc3F)C2=O)c2cc(Cl)ccc21 (stereo not given)
microsomal CLint at 3 µM [3]: 6 µL/min/mg | logD [4]: -0.9 | Ki [1]: 21 nM

CC(c1ccccc1)N1C(=O)CC2(C(=O)N(CC(=O)O)c3ccc(Cl)cc32)C1=O (stereo not given)
Ki [1]: 356 nM

O=C(O)CN1C(=O)C2(CC(=O)N(Cc3cc(F)ccc3Cl)C2=O)c2cc(Cl)ccc21 (stereo not given)
microsomal CLint at 3 µM [3]: 2 µL/min/mg | logD [4]: -0.3 | Ki [1]: 43 nM | microsomal CLint at 3 µM [5]: 24 µL/min/mg

O=C(O)CCCN1C(=O)C2(CC(=O)N(Cc3ccccc3)C2=O)c2cc(F)ccc21 (stereo not given)
Ki [1]: 4170 nM

O=C(O)CN1C(=O)C2(CC(=O)N(Cc3cccc(Cl)c3)C2=O)c2cc(Cl)ccc21 (stereo not given)
IC50 [2]: 122 nM | Ki [1]: 68 nM

Cc1onc(-c2ccccc2)c1CN1C(=O)CC2(C1=O)C(=O)N(CC(=O)O)c1ccc(Cl)cc12 (stereo not given)
IC50 [2]: 21 nM | logD [4]: -0.6 | Ki [1]: 7.6 nM | microsomal CLint at 3 µM [5]: 26 µL/min/mg

O=C(O)CN1C(=O)[C@@]2(CC(=O)N(Cc3ccccc3)C2=O)c2cc(Cl)ccc21
Ki [1]: 81 nM

O=C(O)CN1C(=O)[C@]2(CC(=O)N(Cc3ccccc3F)C2=O)c2cc(Cl)ccc21
Ki [1]: 926 nM

O=C(O)CN1C(=O)[C@]2(CC(=O)N(Cc3ccccc3)C2=O)c2cc(Cl)ccc21
Ki [1]: 2040 nM

O=C(O)CN1C(=O)C2(CC(=O)N(Cc3c[nH]c4ccccc34)C2=O)c2cc(Cl)ccc21 (stereo not given)
Ki [1]: 596 nM

CN1C(=O)CC2(C1=O)C(=O)N(CC(=O)O)c1ccc(Cl)cc12 (stereo not given)
Ki [1]: 7620 nM

C=CCN1C(=O)CC2(C1=O)C(=O)N(CCCC(=O)O)c1ccc(Cl)cc12 (stereo not given)
Ki [1]: 769 nM

O=C(O)CN1C(=O)C2(CC(=O)N(Cc3nnc(C4CC4)s3)C2=O)c2cc(Cl)ccc21 (stereo not given)
Ki [1]: 497 nM

COc1ccc(CN2C(=O)CC3(C2=O)C(=O)N(CC(=O)O)c2ccc(Cl)cc23)cc1F (stereo not given)
Ki [1]: 154 nM

C=CCN1C(=O)CC2(C1=O)C(=O)N(CCCC(=O)O)c1ccc(F)cc12 (stereo not given)
Ki [1]: 4130 nM

COc1cccc(CN2C(=O)CC3(C2=O)C(=O)N(CC(=O)O)c2ccc(Cl)cc23)c1 (stereo not given)
Ki [1]: 169 nM | microsomal CLint at 3 µM [5]: > 60 µL/min/mg

O=C(O)CN1C(=O)C2(CC(=O)N(Cc3ccccc3)C2)c2cc(Cl)ccc21 (stereo not given)
Ki [6]: 480 nM | Ki [1]: 702 nM

CN(C)C(=O)CN1C(=O)CC2(C1=O)C(=O)N(CC(=O)O)c1ccc(F)cc12 (stereo not given)
Ki [1]: > 30000 nM

O=C(O)CN1C(=O)C2(CC(=O)N(Cc3ccc(Oc4ccccc4)cc3)C2=O)c2cc(Cl)ccc21 (stereo not given)
Ki [1]: 143 nM

O=C(O)CN1C(=O)C2(CC(=O)N(Cc3cc(Cl)ccc3F)C2)c2cc(Cl)ccc21 (single isomer, unassigned; form 2)
Ki [1]: 683 nM

Cn1nnc2cc(CN3C(=O)CC4(C3=O)C(=O)N(CC(=O)O)c3ccc(Cl)cc34)ccc21 (stereo not given)
Ki [1]: 1300 nM

COCCOCN1C(=O)CC2(C1=O)C(=O)N(CC(=O)O)c1ccc(F)cc12 (stereo not given)
Ki [1]: 3830 nM

COc1c(C)cnc(CN2C(=O)CC3(C2=O)C(=O)N(CC(=O)O)c2ccc(Cl)cc23)c1C (stereo not given)
Ki [1]: 12 nM | microsomal CLint at 3 µM [5]: 66 µL/min/mg

CCOC(=O)CN1C(=O)C2(CC(=O)N(Cc3ccccc3)C2=O)c2cc(Cl)ccc21 (stereo not given)
Ki [1]: > 30000 nM

O=C(O)CN1C(=O)C2(CC(=O)N(Cc3csc(-c4cccc(Cl)c4)n3)C2=O)c2cc(Cl)ccc21 (stereo not given)
IC50 [2]: 48 nM | Ki [1]: 24 nM

COc1ccc(CN2C(=O)CC3(C2=O)C(=O)N(CCCC(=O)O)c2ccc(Cl)cc23)cc1 (stereo not given)
Ki [1]: 960 nM

O=C(O)CN1C(=O)C2(CC(=O)N(Cc3csc(-c4ccc(Cl)cc4)n3)C2=O)c2cc(Cl)ccc21 (stereo not given)
Ki [1]: 55 nM

Cc1onc(-c2ccccc2)c1CN1CCC2(C1=O)C(=O)N(CC(=O)O)c1ccc(Cl)cc12 (stereo not given)
Ki [1]: 2240 nM
